High-throughput results: PubChem, The Scripps Research Institute Molecular Screening Center
VIM-2 inh: blocks Pseudomonas aeruginosa VIM-2 metallo-beta-lactamase; purified VIM-2, nitrocefin hydrolysis, epi-absorbance fluorescence; inhibition, % at 5.6 µM; 290,000 tested, 0.89% active;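 active = inhibition above the mean of all tested compounds plus 3 SD, cutoff set per screening run, cut at about 7.5% in these data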;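 also: red hydrolysis product quenches plate fluorescence so inhibitors raise well fluorescence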
IMP-1 inhibitor: inhibitors of Pseudomonas aeruginosa IMP-1 metallo-beta-lactamase | purified IMP-1, nitrocefin hydrolysis, epi-absorbance fluorescence | inhibition, % at 5.6 µM | 290,000 tested, 0.45% active;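 active = inhibition above the mean plus 3 SD of all compounds in the same screening run, cut at about 4.5% in these data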
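System: Purified recombinant IMP-1 metallo-beta-lactamase enzyme | Measured by: Fluorescence quenching readout, ex 480/em 530 nm | Replication: Singlicate | Incubation: 15 min preincubation plus 25 min reaction at 25 °C | Evaluation: Percent inhibition from optical density relative to buffer-blank wells | Benchmarks: DMSO with and without IMP-1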
PAFAH1B3 inh: inhibitors of human PAFAH1B3; Q15102; recombinant PAFAH1B3, FP-rhodamine probe, fluorescence polarization; inhibition, % at 3.39 µM; 340,000 tested, 0.28% active;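 active = inhibition above the screen-wide average of all tested compounds plus 3 SD, cut at about 25% in these data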
Target sequence (Q15102 whole entry, looked up): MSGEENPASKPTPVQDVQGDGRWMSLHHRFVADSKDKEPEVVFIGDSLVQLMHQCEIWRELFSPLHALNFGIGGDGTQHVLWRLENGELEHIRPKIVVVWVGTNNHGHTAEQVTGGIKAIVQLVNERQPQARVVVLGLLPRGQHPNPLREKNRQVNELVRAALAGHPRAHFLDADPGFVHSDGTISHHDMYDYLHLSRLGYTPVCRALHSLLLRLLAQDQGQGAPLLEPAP
PAFAH2 inh: PAFAH2 (human) inhibition; Q99487; recombinant PAFAH2, FP-rhodamine activity probe, fluorescence polarization; inhibition, % at 3.39 µM; 340,000 tested, 0.99% active; AID 492956;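 active = inhibition above the mean over all tested compounds plus 3 SD, cut at about 30% in these data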;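 also: inhibitors block probe labeling of enzyme so polarization drops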
PAFAH1B2 FP inh: inhibitors of human PAFAH1B2; P68402; recombinant PAFAH1B2, FP-rhodamine activity probe, fluorescence polarization; inhibition, % at 3.39 µM; 340,000 tested, 1.2% active; AID 492953;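 active = inhibition above the mean of all tested compounds plus 3 SD, cut at about 24% in these data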
Target sequence (P68402 whole entry, looked up): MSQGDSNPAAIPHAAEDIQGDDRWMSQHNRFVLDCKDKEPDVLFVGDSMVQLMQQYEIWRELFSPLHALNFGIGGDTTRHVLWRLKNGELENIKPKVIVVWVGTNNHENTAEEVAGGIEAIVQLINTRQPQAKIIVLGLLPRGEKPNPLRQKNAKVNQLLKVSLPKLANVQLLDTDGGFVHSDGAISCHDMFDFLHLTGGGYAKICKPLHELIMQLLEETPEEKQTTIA
pPAFAH inh: inhibitors of human plasma PAF acetylhydrolase (pPAFAH); recombinant pPAFAH, FP-rhodamine probe fluorescence polarization; Q13093; 330,000 tested, 1.5% active; AID 463082; inhibition, % at 3.39 µM;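 active = inhibition above the mean inhibition across the screen plus 3 SD, cut at about 25% in these data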;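 also: inhibitors block binding of the rhodamine activity-based probe so polarization drops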
Numbers stand for hits. This is a sample that favours compounds with a hit; in the whole collection about 3.6% have one here.

`CN1C(=O)C(CC(=O)Nc2ccc(F)cc2)N(CCCc2ccccc2)C1=S` (configuration not stated) gave VIM-2 inh inactive, IMP-1 inhibitor inactive, PAFAH1B3 inh inactive, PAFAH2 inh inactive, PAFAH1B2 FP inh 27.0 and pPAFAH inh inactive.
Screening O=C(CSc1nc2cc(C(=O)O)ccc2c(=O)n1-c1ccc(F)cc1)Nc1ccc(F)c(F)c1F returned VIM-2 inh inactive, IMP-1 inhibitor inactive, PAFAH1B3 inh inactive, PAFAH2 inh inactive, PAFAH1B2 FP inh inactive and pPAFAH inh inactive.
Screening CC(=O)c1ccc(OC(C)C)c(CSc2nc(O)cc(=O)[nH]2)c1 returned VIM-2 inh inactive, IMP-1 inhibitor inactive, PAFAH1B3 inh inactive, PAFAH2 inh inactive, PAFAH1B2 FP inh inactive and pPAFAH inh 28.
O=S(=O)(Nc1ccc(S(=O)(=O)Nc2cccc3ccccc23)cc1)c1ccccc1 was read as VIM-2 inh inactive, IMP-1 inhibitor inactive, PAFAH1B3 inh inactive, PAFAH2 inh inactive, PAFAH1B2 FP inh 30 and pPAFAH inh 33.
`Cc1ccc2nc(Cl)c(-c3ccccc3)cc2c1` gave pPAFAH inh 30.9.
CCCCc1nc2cc(C(=O)NC(C)c3cnn(C)c3)ccc2o1 (configuration not stated) was read as VIM-2 inh inactive, IMP-1 inhibitor 25, PAFAH1B3 inh inactive, PAFAH2 inh inactive, PAFAH1B2 FP inh inactive and pPAFAH inh inactive.
COc1ccc(C)cc1NC(=O)c1ccc(NS(=O)(=O)c2cccs2)cc1 was read as VIM-2 inh inactive, IMP-1 inhibitor inactive, PAFAH1B3 inh inactive, PAFAH2 inh inactive, PAFAH1B2 FP inh inactive and pPAFAH inh 32.2.
`COc1ccc(OC)c(/C=N/c2oc(-c3ccco3)c(-c3ccco3)c2C#N)c1` gave VIM-2 inh inactive, IMP-1 inhibitor inactive, PAFAH1B3 inh inactive, PAFAH2 inh inactive, PAFAH1B2 FP inh inactive and pPAFAH inh 30.
CC(C)c1cc(C(=O)N2CCCC(Nc3ccc(F)cc3)C2)n[nH]1 (configuration not stated) was read as VIM-2 inh inactive, IMP-1 inhibitor inactive, PAFAH1B3 inh inactive, PAFAH2 inh inactive, PAFAH1B2 FP inh 24.2 and pPAFAH inh inactive.
Screening CCCNC(=O)C1CC(=O)N(c2ccc(OCc3ccc(Cl)cc3)cc2)C1 (configuration not stated) returned VIM-2 inh inactive, IMP-1 inhibitor inactive, PAFAH1B3 inh inactive, PAFAH2 inh inactive, PAFAH1B2 FP inh 29.8 and pPAFAH inh inactive.
For Cc1ccc(C)c(S(=O)(=O)N2CCN(C(=O)c3ccc(N4CCCC4)c([N+](=O)[O-])c3)CC2)c1 the results were VIM-2 inh inactive, IMP-1 inhibitor inactive, PAFAH1B3 inh inactive, PAFAH2 inh inactive, PAFAH1B2 FP inh inactive and pPAFAH inh 25.
For COc1cc(/C=C2\N=C(c3ccccc3)OC2=O)ccc1OCc1c(C)no[n+]1[O-] the results were VIM-2 inh inactive, IMP-1 inhibitor inactive, PAFAH1B3 inh inactive, PAFAH2 inh inactive, PAFAH1B2 FP inh inactive and pPAFAH inh inactive.
Screening O=c1[nH]c(SCc2ccc(Cl)cc2)nc2c1CCC2 returned VIM-2 inh inactive, IMP-1 inhibitor inactive, PAFAH1B3 inh inactive, PAFAH2 inh inactive, PAFAH1B2 FP inh 52 and pPAFAH inh 26.
Screening COc1ccc(C(=O)c2sc3nc(-c4ccccc4)ccc3c2N)cc1OC returned VIM-2 inh inactive, IMP-1 inhibitor inactive, PAFAH1B3 inh inactive, PAFAH2 inh inactive, PAFAH1B2 FP inh inactive and pPAFAH inh 30.
For Cc1cccc(N2CCN(S(=O)(=O)c3ccc(-c4ccc(=O)[nH]n4)o3)CC2)c1C the results were VIM-2 inh inactive, IMP-1 inhibitor inactive, PAFAH1B3 inh inactive, PAFAH2 inh inactive, PAFAH1B2 FP inh inactive and pPAFAH inh inactive.
`CC1CCCC(NC(=O)COC(=O)c2cccc(S(=O)(=O)N3CCCCC3)c2)C1C` (configuration not stated) gave PAFAH1B3 inh inactive, PAFAH2 inh inactive, PAFAH1B2 FP inh inactive and pPAFAH inh inactive.
For COc1ccccc1N1CCN(C(=O)CCC(=O)Nc2nnc(C(C)C)s2)CC1 the results were VIM-2 inh inactive, IMP-1 inhibitor inactive, PAFAH1B3 inh inactive, PAFAH2 inh inactive, PAFAH1B2 FP inh inactive and pPAFAH inh inactive.
Screening CC(SCc1ccc(C(=O)O)o1)c1ccc(C(=O)O)o1 (configuration not stated) returned VIM-2 inh inactive, IMP-1 inhibitor inactive, PAFAH1B3 inh inactive, PAFAH2 inh inactive, PAFAH1B2 FP inh inactive and pPAFAH inh inactive.
`NS(=O)(=O)c1ccc(CCNc2ncnc3c2c(-c2ccccc2)cn3-c2ccc(F)cc2)cc1` gave VIM-2 inh inactive, IMP-1 inhibitor inactive, PAFAH1B3 inh inactive, PAFAH2 inh inactive, PAFAH1B2 FP inh inactive and pPAFAH inh 26.8.
For O=C(CSc1nnc(COc2ccc(Cl)cc2)o1)Nc1ccc(N2CCOCC2)cc1 the results were PAFAH1B3 inh inactive, PAFAH2 inh inactive and PAFAH1B2 FP inh inactive.
C/C(=N\NC(=O)c1ccc(Cn2cc(Br)cn2)o1)c1ccc(NC(=O)c2ccoc2C)cc1 was read as VIM-2 inh inactive, IMP-1 inhibitor inactive, PAFAH1B3 inh inactive, PAFAH2 inh inactive and PAFAH1B2 FP inh inactive.
Screening CN(C)c1ccc(/C=C/C(=O)c2cccc(Br)c2)cc1 returned VIM-2 inh inactive, IMP-1 inhibitor 8.3, PAFAH1B3 inh inactive, PAFAH2 inh inactive, PAFAH1B2 FP inh inactive and pPAFAH inh inactive.
Screening COc1ccc2[nH]c(C(=O)O)c(CCNC(C)=O)c2c1 returned VIM-2 inh inactive, IMP-1 inhibitor inactive, PAFAH1B3 inh inactive, PAFAH2 inh inactive, PAFAH1B2 FP inh inactive and pPAFAH inh inactive.
C#CCOCCOCCOCCNc1nc(N2CCN(C(=O)C([C@@H](C)CC)n3cc(C(N)COC(=O)C(F)(F)F)nn3)CC2)nc(N2CCN(C(=O)C([C@@H](C)CC)n3cc(C(N)CC(C)C)nn3)CC2)n1 (some centres not stated) was read as pPAFAH inh inactive.
For Cc1ccc(CSCCNS(=O)(=O)c2ccc(C)cc2)cc1 the results were VIM-2 inh inactive, IMP-1 inhibitor inactive, PAFAH1B3 inh inactive, PAFAH2 inh inactive, PAFAH1B2 FP inh 25 and pPAFAH inh inactive.
For CCc1noc(C)c1C(=O)NNC(=O)COc1cc(C)ccc1C the results were PAFAH1B3 inh inactive, PAFAH2 inh inactive, PAFAH1B2 FP inh inactive and pPAFAH inh inactive.
Screening CCN1C(=O)c2ccc(C(=O)Nc3ccc4c(c3)OCO4)cc2C1=O returned VIM-2 inh inactive, IMP-1 inhibitor inactive, PAFAH1B3 inh inactive, PAFAH2 inh inactive, PAFAH1B2 FP inh inactive and pPAFAH inh inactive.
`COc1ccc(S(=O)(=O)Nc2cccc(F)c2)cc1C` gave VIM-2 inh inactive, IMP-1 inhibitor inactive, PAFAH1B3 inh inactive, PAFAH2 inh inactive, PAFAH1B2 FP inh inactive and pPAFAH inh 26.5.
For CCOC(=O)C1CCN(CCC(=O)Nc2ccc(Br)c(C)c2)CC1 the results were VIM-2 inh inactive, IMP-1 inhibitor inactive, PAFAH1B3 inh inactive, PAFAH2 inh inactive and PAFAH1B2 FP inh inactive.
